High-throughput results from PubChem.
In the library only some 1.6% were active in any assay of this set; here they are far more common.
p47phox inh: inhibitors of human p47phox binding; 220,000 tested, 0.53% active; P14598; p47phox/p22phox peptide binding, fluorescence polarization, 2 h; inhibition, % at 24.7 µM;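 active means inhibition above about 30%, limit read from the data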;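 further: 0% = p47phox with labelled peptide and 100% = labelled peptide alone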
Target sequence (P14598 whole entry, looked up): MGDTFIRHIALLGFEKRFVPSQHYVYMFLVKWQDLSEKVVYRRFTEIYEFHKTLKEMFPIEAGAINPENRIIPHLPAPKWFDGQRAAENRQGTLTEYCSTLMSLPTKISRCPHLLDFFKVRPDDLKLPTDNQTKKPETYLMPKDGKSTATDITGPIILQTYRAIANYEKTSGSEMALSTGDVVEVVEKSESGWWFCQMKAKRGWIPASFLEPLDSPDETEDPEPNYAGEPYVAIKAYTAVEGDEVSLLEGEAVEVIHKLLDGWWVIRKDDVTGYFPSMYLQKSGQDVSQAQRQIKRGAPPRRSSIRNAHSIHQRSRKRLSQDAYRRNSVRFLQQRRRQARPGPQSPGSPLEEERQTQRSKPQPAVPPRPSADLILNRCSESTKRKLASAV
ABCG2 inh: blocks JC-1 efflux by human ABCG2 transporter. Q9UNQ0. IgMXP3 cells, flow cytometry. inhibition, % at 6.6 µM. 190,000 tested, 0.1% active. AID 1325;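 active means inhibition above 80%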;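 further: 0% = DMSO and 100% = nicardipine control wells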
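Test system: IgMXP3 cells (ABCG2) mixed with DDAO far-red-labelled CCRF-Adr cells (ABCB1). Reagent: JC-1 transporter substrate. Compound dosing: single test compound dose, 6.6 µM final. Times: 10 min compound exposure, 25 °C. Detection: flow cytometry of retained JC-1 fluorescence. Read-out basis: efflux inhibition in percent versus controls. Controls: nicardipine and DMSO wells.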
ABCB1 inh: inhibitors of human ABCB1 transporter, ABCG2 counter-screen; CCRF-Adr cells, JC-1 efflux, flow cytometry; inhibition, % at 6.6 µM; 190,000 tested, 0.067% active; in the data active means inhibition above about 40%;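 further: 0% = vehicle and 100% = reference inhibitor; higher value means more JC-1 retained so stronger ABCB1 efflux block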
HMGR II inh: blocks class II HMG-CoA reductase of Enterococcus faecalis. purified E. faecalis HMGR, NADPH absorbance 340 nm kinetic. inhibition, % at 10 µM. 190,000 tested, 0.41% active. AID 1066;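 active means inhibition above a set limit, the median over all tested compounds plus 3 SD, cut at about 9.5% in these data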;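 further: enzyme runs in reverse so mevalonate oxidation gives rising NADPH absorbance; 0% = complete reaction with DMSO and 100% = background rate lacking mevalonate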
Diaph act CS: activates diaphorase or chemically reduces, flagging diaphorase assay artifacts. Diaphorase/resazurin coupled assay, resorufin fluorescence, 16 min; hits give high values; 1 = vehicle wells, 0 = NADH-free wells. activation factor at 20 µM. 190,000 tested, 0.005% active. AID 1229;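 active means diaphorase activity raised at least twofold by the compound at 20 µM; inactive means activation factor below 2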
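test system = bacterial diaphorase enzyme (C. kluyveri) | quantity = enzyme 0.07 U/mL final | reagent = NADH substrate 0.114 mM plus resazurin dye 0.1 mM, final | incubation = 16 min enzyme reaction, ambient temperature | buffer or medium = HEPES pH 7.4 buffer with MgCl2 and Tween 20 | signal = fluorescence of resorufin, 544 nm excitation, 590 nm emission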
Diaph inh CS: inhibits diaphorase or chemically oxidizes, flagging diaphorase assay artifacts | diaphorase resazurin-to-resorufin fluorescence, NADH, 16 min; bacterial (C. kluyveri) enzyme, not human | AID 1217 | 190,000 tested, 0.69% active | inhibition, % at 20 µM;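 active means primary screen inhibition at 20 µM above a set limit, cut at about 50% in these data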;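 further: plate controls were DMSO with full reaction for no effect and wells lacking NADH for full effect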
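Test system: bacterial diaphorase enzyme (C. kluyveri); Quantity: 0.14 U/mL diaphorase, enzyme working solution; Times: reaction incubation of 16 min at room temperature; Measured by: fluorescence of resorufin formed from resazurin, Ex 544/Em 590 nm; Benchmarks: positive control minus NADH, DMSO neutral control.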
Active calls of the source: *; . = not tested or not shown.

SMILES	p47phox inh	ABCG2 inh	ABCB1 inh	HMGR II inh	Diaph act CS	Diaph inh CS
NC(=S)COc1ccccc1	2	.	.	.	.	.
O=C(Nc1ccc2c(c1)OCO2)C1(S(=O)(=O)c2ccc(Cl)cc2)CC1	-5	3	1	4	0.8	22
O=C(c1cc([N+](=O)[O-])ccc1Cl)N1CCN(c2ccccn2)CC1	1	4	1	11*	0.9	13
Cc1cccc(OCc2nnc(SCC(=O)O)n2Cc2ccccc2)c1	5	0	0	-5	1	1
Cc1cc(N)n2ncc(-c3ccc(Cl)cc3)c2n1	-11	8	1	11*	0.8	20
O=C(C1CCCN(S(=O)(=O)c2cccc3nsnc23)C1)N1CCc2ccccc2C1 (stereo unspecified)	-12	3	1	1	0.8	21
Cc1cc(/C=C2\NC(=S)N(C)C2=O)ccc1N1CCCC1	-123	25	21	-1	0.7	28
CCC(=O)N(Cc1ccco1)c1nc(-c2ccc(OC)cc2)cs1	3	10	1	12*	1	1
CCOC(=O)c1cc2sc(C)cc2n1CC(=O)N1CCN(C(=O)c2ccco2)CC1	-18	3	1	0	0.9	8
Nc1ccnn1Cc1ccc(Br)s1	-7	24	0	-1	0.9	6
Cc1ccc(C2CC(=O)N3CN(c4ccc(Br)cc4)CSC3=C2C#N)o1 (stereo unspecified)	-22	-3	-1	-10	0.4	58*
CCOC(=O)Nc1ccc(C)cc1C	117*	2	0	-7	0.9	9
COc1ccc(NC(=O)c2oc3ccccc3c2NC(=O)C2CC2)cc1	5	7	1	11*	0.9	12
Cc1cccc(-n2c(Cc3ccccc3)nnc2SCC(=O)N2CCOCC2)c1	-7	1	0	-7	1.1	-6
Cn1c(OCc2ccc3c(c2)OCO3)nc2c1c(=O)n(Cc1ccc(Cl)c(Cl)c1)c(=O)n2C	55*	-14	-2	-1	0.9	10
O=C1Nc2ccc(S(=O)(=O)NCCC3=CCCCC3)c3cccc1c23	-14	2	0	9	0.8	22
COc1ccc(-c2noc(CSc3nnc(Cc4ccccc4)n3-c3ccc(Cl)cc3)n2)cc1	4	6	2	-6	0.8	23
CCOC(=O)c1cc(C)[nH]c(=S)c1C#N	30	4	1	0	0.5	52*
CCCCn1nnc(NC(=O)COc2cc(C)ccc2C(C)C)n1	-8	4	1	0	0.8	21
CCN(CC)S(=O)(=O)c1ccc2c(c1)[nH]c(=S)n2CC	1	0	0	7	1.1	-5
C=CCn1c(SCc2ccc3nonc3c2)nnc1-c1cccs1	5	0	1	1	0.8	19
CC1CCCC(NC(=O)COC(=O)c2cc(S(=O)(=O)N3CCCCC3)ccc2N2CCOCC2)C1C (stereo unspecified)	-5	6	3	-6	1.1	-7
Nc1n[nH]c(=S)n1/N=C1/C(=O)Nc2ccccc21	23	-2	0	5	0.2	79*
CC(=O)Nc1cc(C(=O)OC(C(=O)c2ccccc2)c2ccccc2)ccc1C (stereo unspecified)	49*	0	0	-1	0.7	30
O=C(NC1CCCC1)C(c1ccncc1)N(C(=O)Cc1cccs1)c1ccccc1 (stereo unspecified)	3	0	0	10*	0.8	15
COc1ccc(N2C(=O)CS/C2=C\[N+](=O)[O-])cc1	-4	1	0	15*	0.9	8
CCCCN=C(NNc1ccc(Br)cc1)C(=O)OCC	-3	6	1	-12	0.7	28
Cc1nc(N2CCN(C)CC2)c2sc(=S)n(C)c2n1	106*	5	0	1	0.8	24
COc1cc(/C=C2\SC(=O)N(Cc3ccc(F)cc3)C2=O)cc([N+](=O)[O-])c1O	2	-1	0	-1	0.8	24
CC(=O)OCCCNc1cc(Sc2nc3ccccc3s2)c2nonc2c1[N+](=O)[O-]	-19	-1	0	-1	0.4	62*
